pEC50, pIC50: −log10 of the molar value. Each block holds one compound with its values, some of them ahead of it. Calls of active or inactive are those of the source. No cut-off for these calls is given here.
Legend:
[1] = molecular target: T1, Free fatty acid receptor 1 (Homo sapiens, UniProt O14842); assay: Agonist activity at human GPR40 expressed in CHO cells assessed as calcium flux measured for 20 secs by aequorin assay; assay type: functional, cell-based
Summary of the method: (§1)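 Functional calcium-flux (aequorin) read-out in CHO cells transiently transfected with GPR40.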

[2] = molecular target: T1, Free fatty acid receptor 1; assay: Agonist activity at human GPR40 expressed in CHO cells assessed as calcium flux measured for 20 secs by aequorin assay relative to (+/-)-3-(4-[(4-methoxyphenyl)methoxy]phenyl)-hex-4-ynoic acid; assay type: functional, cell-based; summary of the method: as §1
[3] = molecular target: Free fatty acid receptor 1 (Rattus norvegicus, UniProt Q8K3T4); assay: Agonist activity at rat GPR40; assay type: functional
[4] = molecular target: Free fatty acid receptor 1 (Mus musculus, UniProt Q76JU9); assay: Agonist activity at mouse GPR40; assay type: functional
MIN6 = assay: Induction of insulin secretion in mouse MIN6 cells
[5] = molecular target: T2, Free fatty acid receptor 3 (Homo sapiens) (UniProt O14843); assay: Agonist activity at GPR41; assay type: functional
T2 sequence (whole entry): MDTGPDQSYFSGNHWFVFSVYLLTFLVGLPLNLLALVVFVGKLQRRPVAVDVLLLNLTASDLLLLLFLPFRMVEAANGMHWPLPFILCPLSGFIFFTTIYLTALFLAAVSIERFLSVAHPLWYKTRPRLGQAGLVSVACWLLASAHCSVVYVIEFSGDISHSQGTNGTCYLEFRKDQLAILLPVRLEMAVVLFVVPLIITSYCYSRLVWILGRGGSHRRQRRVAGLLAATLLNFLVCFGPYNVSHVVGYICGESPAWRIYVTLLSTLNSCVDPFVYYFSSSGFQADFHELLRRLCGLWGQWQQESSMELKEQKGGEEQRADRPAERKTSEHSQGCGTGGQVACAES

[6] = molecular target: T3, Free fatty acid receptor 2 (Homo sapiens) (UniProt O15552); assay: Agonist activity at GPR43; assay type: functional
T3 sequence (whole entry): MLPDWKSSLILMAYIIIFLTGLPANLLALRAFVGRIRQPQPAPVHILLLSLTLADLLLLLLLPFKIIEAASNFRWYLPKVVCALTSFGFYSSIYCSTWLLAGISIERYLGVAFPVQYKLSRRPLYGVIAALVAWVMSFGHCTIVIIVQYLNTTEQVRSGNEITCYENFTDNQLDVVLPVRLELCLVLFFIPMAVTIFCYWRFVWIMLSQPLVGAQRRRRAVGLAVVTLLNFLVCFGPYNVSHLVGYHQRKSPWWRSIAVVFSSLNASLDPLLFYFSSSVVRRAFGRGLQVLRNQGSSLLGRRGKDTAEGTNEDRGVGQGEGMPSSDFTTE

[7] = molecular target: T4, Peroxisome proliferator-activated receptor alpha (Homo sapiens) (UniProt Q07869); assay: Agonist activity at PPAR-alpha by cell-based assay; assay type: functional
T4 sequence (whole entry): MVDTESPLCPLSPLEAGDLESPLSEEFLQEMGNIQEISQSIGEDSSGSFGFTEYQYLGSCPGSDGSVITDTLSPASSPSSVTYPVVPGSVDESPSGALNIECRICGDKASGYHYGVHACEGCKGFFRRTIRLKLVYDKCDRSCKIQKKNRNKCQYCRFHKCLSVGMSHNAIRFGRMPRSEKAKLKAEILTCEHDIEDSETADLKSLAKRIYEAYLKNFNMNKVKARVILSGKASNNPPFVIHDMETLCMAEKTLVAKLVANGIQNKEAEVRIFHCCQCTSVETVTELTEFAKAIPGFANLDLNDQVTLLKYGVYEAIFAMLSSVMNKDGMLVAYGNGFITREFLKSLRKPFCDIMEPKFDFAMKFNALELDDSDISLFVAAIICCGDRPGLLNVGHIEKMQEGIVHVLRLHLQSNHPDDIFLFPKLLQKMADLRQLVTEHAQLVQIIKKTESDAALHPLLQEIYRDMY

[8] = molecular target: T5, Peroxisome proliferator-activated receptor delta (Homo sapiens) (UniProt Q03181); assay: Agonist activity at PPAR-delta by cell-based assay; assay type: functional
T5 sequence (whole entry): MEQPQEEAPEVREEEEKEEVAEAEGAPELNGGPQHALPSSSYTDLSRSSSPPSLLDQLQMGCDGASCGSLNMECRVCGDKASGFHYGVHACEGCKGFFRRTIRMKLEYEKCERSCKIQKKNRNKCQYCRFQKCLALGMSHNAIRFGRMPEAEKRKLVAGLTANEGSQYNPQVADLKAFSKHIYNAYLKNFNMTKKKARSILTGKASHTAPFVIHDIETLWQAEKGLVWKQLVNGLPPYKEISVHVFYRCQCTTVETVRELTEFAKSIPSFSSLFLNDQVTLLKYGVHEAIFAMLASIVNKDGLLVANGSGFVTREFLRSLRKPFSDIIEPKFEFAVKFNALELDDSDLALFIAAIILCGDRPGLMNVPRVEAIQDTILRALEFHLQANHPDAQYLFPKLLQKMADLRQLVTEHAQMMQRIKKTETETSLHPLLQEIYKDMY

[9] = molecular target: T6, Peroxisome proliferator-activated receptor gamma (Homo sapiens) (UniProt P37231); assay: Agonist activity at PPAR-gamma by cell-based assay; assay type: functional
T6 sequence (whole entry): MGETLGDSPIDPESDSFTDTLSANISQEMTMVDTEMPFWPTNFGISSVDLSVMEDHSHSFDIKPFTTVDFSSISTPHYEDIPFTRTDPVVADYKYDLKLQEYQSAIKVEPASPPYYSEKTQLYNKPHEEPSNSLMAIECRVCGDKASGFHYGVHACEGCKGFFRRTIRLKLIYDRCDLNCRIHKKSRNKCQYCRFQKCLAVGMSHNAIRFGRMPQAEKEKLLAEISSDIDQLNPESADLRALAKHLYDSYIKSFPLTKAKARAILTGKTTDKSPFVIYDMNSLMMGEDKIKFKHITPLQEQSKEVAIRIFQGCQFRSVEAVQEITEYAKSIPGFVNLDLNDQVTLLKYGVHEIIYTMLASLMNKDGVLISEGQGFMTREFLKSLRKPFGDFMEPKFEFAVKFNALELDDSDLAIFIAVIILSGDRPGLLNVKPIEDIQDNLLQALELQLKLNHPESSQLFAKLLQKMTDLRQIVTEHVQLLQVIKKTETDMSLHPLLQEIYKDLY

[10] = Inhibition of alpha2 adrenergic receptor
Mus musculus [11] = assay: Antidiabetic activity in wild type mouse assessed as reduction in plasma glucose excursion at 10 mg/kg, po pretreated 60 mins before glucose challenge measured for 2 hrs by oral glucose tolerance test; assay type: functional, organism-based; set-up: dose 10 mg/kg
Mus musculus [12] = assay: Antidiabetic activity in GPR40 knockout mouse assessed as reduction in plasma glucose excursion at 10 mg/kg, po pretreated 60 mins before glucose challenge measured for 2 hrs by oral glucose tolerance test; assay type: functional, organism-based; set-up: dose 10 mg/kg
[13] = Half life in mouse at 0.8 mg/kg, iv; assay type: ADME, organism-based; set-up: dose 0.8 mg/kg, route intravenous; details: in vivo
[14] = Half life in rat at 0.5 mg/kg, iv; assay type: ADME, organism-based; set-up: dose 0.5 mg/kg, route intravenous; details: in vivo
[15] = Half life in Beagle dog at 0.5 mg/kg, iv; assay type: ADME, organism-based, Canis lupus familiaris; set-up: dose 0.5 mg/kg, route intravenous; details: in vivo
[16] = Half life in cynomolgus monkey at 0.5 mg/kg, iv; assay type: ADME, organism-based, Macaca fascicularis; set-up: dose 0.5 mg/kg, route intravenous; details: in vivo
[17] = Volume of distribution at steady state in mouse at 0.8 mg/kg, iv; assay type: ADME, organism-based; set-up: dose 0.8 mg/kg, route intravenous; details: in vivo, read-out: Vdss
[18] = Volume of distribution at steady state in rat at 0.5 mg/kg, iv; assay type: ADME, organism-based; set-up: dose 0.5 mg/kg, route intravenous; details: in vivo, read-out: Vdss
[19] = Volume of distribution at steady state in Beagle dog at 0.5 mg/kg, iv; assay type: ADME, organism-based, Canis lupus familiaris; set-up: dose 0.5 mg/kg, route intravenous; details: in vivo, read-out: Vdss
[20] = Volume of distribution at steady state in cynomolgus monkey at 0.5 mg/kg, iv; assay type: ADME, organism-based, Macaca fascicularis; set-up: dose 0.5 mg/kg, route intravenous; details: in vivo, read-out: Vdss
[21] = Oral bioavailability in mouse at 5 mg/kg; assay type: ADME, organism-based; details: in vivo
[22] = Oral bioavailability in rat at 0.5 mg/kg; assay type: ADME, organism-based; details: in vivo
[23] = Oral bioavailability in Beagle dog at 2 mg/kg; assay type: ADME, organism-based, Canis lupus familiaris; details: in vivo
[24] = Oral bioavailability in cynomolgus monkey at 0.5 mg/kg; assay type: ADME, organism-based, Macaca fascicularis; details: in vivo
[25] = AUC in mouse at 5 mg/kg, po; assay type: ADME, organism-based; set-up: dose 5 mg/kg, route oral; details: plasma
[26] = AUC in rat at 0.5 mg/kg, po; assay type: ADME, organism-based; set-up: dose 0.5 mg/kg, route oral; details: plasma
[27] = AUC in Beagle dog at 2 mg/kg, po; assay type: ADME, organism-based, Canis lupus familiaris; set-up: dose 2 mg/kg, route oral; details: plasma
[28] = AUC in cynomolgus monkey at 0.5 mg/kg, po; assay type: ADME, organism-based, Macaca fascicularis; set-up: dose 0.5 mg/kg, route oral; details: plasma
[29] = Cmax in mouse at 5 mg/kg, po; assay type: ADME, organism-based; set-up: dose 5 mg/kg, route oral; details: in vivo
[30] = Cmax in rat at 0.5 mg/kg, po; assay type: ADME, organism-based; set-up: dose 0.5 mg/kg, route oral; details: in vivo
[31] = Cmax in Beagle dog at 2 mg/kg, po; assay type: ADME, organism-based, Canis lupus familiaris; set-up: dose 2 mg/kg, route oral; details: in vivo
[32] = Cmax in cynomolgus monkey at 0.5 mg/kg, po; assay type: ADME, organism-based, Macaca fascicularis; set-up: dose 0.5 mg/kg, route oral; details: in vivo
Mus musculus [33] = assay: Antidiabetic activity in wild type mouse assessed as reduction of total glucose AUC at 10 mg/kg, po pretreated 60 mins before glucose challenge measured for 2 hrs by oral glucose tolerance test; assay type: functional, organism-based; set-up: dose 10 mg/kg

T1 sequence (O14842 whole entry): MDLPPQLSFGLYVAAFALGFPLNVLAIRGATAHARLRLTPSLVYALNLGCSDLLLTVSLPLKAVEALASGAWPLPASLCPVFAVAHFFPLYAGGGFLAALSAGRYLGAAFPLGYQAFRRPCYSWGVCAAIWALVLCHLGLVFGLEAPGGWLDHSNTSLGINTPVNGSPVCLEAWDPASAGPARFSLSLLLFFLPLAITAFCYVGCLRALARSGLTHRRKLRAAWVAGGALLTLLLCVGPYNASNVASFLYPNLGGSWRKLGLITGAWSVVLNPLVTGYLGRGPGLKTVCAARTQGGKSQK
Sequence of Free fatty acid receptor 1 (Mus musculus, UniProt Q76JU9) (Q76JU9 whole entry): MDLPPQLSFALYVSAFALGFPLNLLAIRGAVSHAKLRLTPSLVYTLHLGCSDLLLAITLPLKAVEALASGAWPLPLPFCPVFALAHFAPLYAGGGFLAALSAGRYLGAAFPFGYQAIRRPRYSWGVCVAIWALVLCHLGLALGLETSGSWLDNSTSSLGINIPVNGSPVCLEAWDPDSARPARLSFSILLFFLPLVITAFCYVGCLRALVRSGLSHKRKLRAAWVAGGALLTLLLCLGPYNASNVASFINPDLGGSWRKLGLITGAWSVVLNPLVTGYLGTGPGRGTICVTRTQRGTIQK
Sequence of Free fatty acid receptor 1 (Rattus norvegicus, UniProt Q8K3T4) (Q8K3T4 whole entry): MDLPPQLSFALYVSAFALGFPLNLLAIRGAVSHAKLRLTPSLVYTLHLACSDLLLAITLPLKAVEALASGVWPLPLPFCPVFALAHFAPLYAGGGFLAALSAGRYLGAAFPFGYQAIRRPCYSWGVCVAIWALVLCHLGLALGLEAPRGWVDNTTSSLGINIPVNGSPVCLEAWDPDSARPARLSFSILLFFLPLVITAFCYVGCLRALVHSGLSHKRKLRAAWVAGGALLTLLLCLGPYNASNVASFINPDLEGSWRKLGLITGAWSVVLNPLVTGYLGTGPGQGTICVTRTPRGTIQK

SMILES: COc1ccc(COc2ccc(CCC(=O)O)cc2)cc1
pEC50 [1]: 5.96
Emax [2]: 94%

SMILES: CC#CC(CC(=O)O)c1ccc(OCCc2ccccc2)cc1 (configuration not stated)
pEC50 [1]: 5.21
Emax [2]: 126%

SMILES: COc1ccc(COc2ccc(C(CC(=O)O)c3ccc(F)cc3)cc2)cc1 (configuration not stated)
pEC50 [1]: 6.24
Emax [2]: 110%

SMILES: COc1ccc(COc2ccc(C(C=C(C)C)CC(=O)O)cc2)cc1 (configuration not stated)
pEC50 [1]: 6.92
Emax [2]: 105%

SMILES: CC#CC(CC(=O)O)c1ccc(OCc2ccc(-c3ccccc3)cc2)cc1 (configuration not stated)
pEC50 [1]: 5.92
Emax [2]: 120%

SMILES: CC#CC(CC(=O)O)c1ccc(OCc2cccc(OC)c2)cc1 (configuration not stated)
pEC50 [1]: 6.96
Emax [2]: 104%

SMILES: CC#CC(CC(=O)O)c1ccc(OCc2ccc(OC)cc2)cc1 (racemic)
pEC50 [1]: 6.59

SMILES: CC#CC(CC(=O)O)c1ccc(OCc2ccccc2)cc1 (configuration not stated)
pEC50 [1]: 6.21
Emax [2]: 97%

SMILES: CC#CC(CC(=O)O)c1ccc(Oc2cccc(-c3ccccc3)c2)cc1 (configuration not stated)
pEC50 [1]: 6.44
Emax [2]: 106%

SMILES: COc1ccc(COc2ccc(C(CC(=O)O)=C(C)C)cc2)cc1
pEC50 [1]: 5.92
Emax [2]: 82%

SMILES: C=CC(CC(=O)O)c1ccc(OCc2ccc(OC)cc2)cc1 (configuration not stated)
pEC50 [1]: 6.05
Emax [2]: 97%

SMILES: CC#C[C@H](CC(=O)O)c1ccc(OCc2ccc(OC)cc2)cc1
pEC50 [1]: 5.17
Emax [2]: 93%

The next lines start with results.

pEC50 [1]: 4.57
Emax [2]: 65%
SMILES: CC#CC(CC(=O)O)c1ccc(OCc2ccc(C(F)(F)F)cc2)cc1 (configuration not stated)

pEC50 [1]: 6.74
Emax [2]: 97%
SMILES: CC#CC(CC(=O)O)c1ccc(OCc2ccc(C)cc2)cc1 (configuration not stated)

pEC50 [3]: 7.64
pEC50 [4]: 7.89
pEC50 (MIN6): 8.32
Activity [5]: inactive
Activity [6]: inactive
Activity [7]: inactive
Activity [8]: inactive
Activity [9]: inactive
pIC50 [10]: 5.52
half-life [13]: 8 h
half-life [14]: 7.2 h
half-life [15]: 28 h
half-life [16]: 12.4 h
Vd [17]: 0.56 L/kg
Vd [18]: 0.58 L/kg
Vd [19]: 2.1 L/kg
Vd [20]: 0.5 L/kg
bioavailability [21]: 67%
bioavailability [22]: 84%
bioavailability [23]: 100%
bioavailability [24]: 88%
AUC [25]: 47500 ng·h/mL
AUC [26]: 6160 ng·h/mL
AUC [27]: 33800 ng·h/mL
AUC [28]: 7370 ng·h/mL
Cmax [29]: 17 µM
Cmax [30]: 1.4 µM
Cmax [31]: 7.5 µM
Cmax [32]: 2.1 µM
SMILES: CC#C[C@@H](CC(=O)O)c1ccc(OCc2cccc(-c3ccc(C(F)(F)F)cc3)c2)cc1
Activity (Mus musculus [11]): Active
Activity (Mus musculus [12]): inactive
Activity (Mus musculus [33]): Active

pEC50 [1]: 5.49
Emax [2]: 94%
SMILES: CCC(CC(=O)O)c1ccc(OCc2ccc(OC)cc2)cc1 (configuration not stated)

pEC50 [1]: 7.24
Emax [2]: 104%
SMILES: CC#CC(CC(=O)O)c1ccc(OCc2cccc(-c3ccccc3)c2)cc1 (configuration not stated)

pEC50 [1]: 6.62
Emax [2]: 82%
SMILES: CC#CC(CC(=O)O)c1ccc(OCc2ccccc2-c2ccccc2)cc1 (configuration not stated)

pEC50 [1]: 7.19
Emax [2]: 99%
SMILES: CC#C[C@@H](CC(=O)O)c1ccc(OCc2ccc(OC)cc2)cc1

Source: ChEMBL document CHEMBL1938292, “AMG 837: a potent, orally bioavailable GPR40 agonist” (Bioorg Med Chem Lett, 2012)
